Experiment: Toxicity liver stage against HepG2, at 10uM
Type: cell-based
Design: test concentration 10 uM, cell line HepG2-A16-CD81EGFP
Conditions: human, HepG2-A16-CD81EGFP cells; read-out: INHIBITION
How it was run: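 Uninfected HepG2-A16-CD81EGFP cells, 3 × 10^3 per well, 1536-well, plated on prespotted compound at 10 μM final, parasite-free screening media added to match infected plates; puromycin 10 μM positive, DMSO 0.5% negative; run in parallel with 48 h PbLuc assay at 37 °C, 5% CO2; viability by CellTiter-Glo luminescence, normalized to controls.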

Structure (SMILES)	cytotoxicity at 10 µM [%]
COCCCNC(=O)NCc1cccn1Cc1ccccc1C	2.88
COc1ccc(NC(=O)CCNc2ncccn2)cn1	-48.4
Cc1cc(NCc2ccco2)nc2[nH]nc(N)c12	-43.6
Cc1nn(-c2ncccn2)c2c1C(c1cnn(C)c1)SCC(=O)N2 (stereo not given)	-45
CCn1nnc(NCc2cc(Br)cc(Br)c2OC)n1	13.3
Cc1cc2nc(O)c(O)nc2cc1S(=O)(=O)NC1CC1	9.43
Cc1cccc(C2(O)CCN(Cc3ccccc3N3CCCC3)CC2)c1	10.6
CC(=O)Nc1nc(C2CCN(C(=O)c3cccnc3)CC2)cs1	-2.47
N#Cc1cccc(NC(=O)N[C@H](CO)Cc2ccc(O)cc2)c1	0.597
COc1cc(Cl)ccc1CNC(=O)N(C)C(C)CS(C)(=O)=O (stereo not given)	-50.1
CNC(=O)c1sccc1S(=O)(=O)Nc1ccc(C)cc1	11.4
CN(Cc1cccc(C(N)=O)c1)c1ncc(C#N)cc1Cl	8.36
C[C@H]1CN(C(=O)c2cccc(F)c2Cl)CCN1S(C)(=O)=O	-13.5
CN(C)C(=O)Cc1nc(CN2CCCC2Cn2cncn2)cs1 (stereo not given)	8.58
CC(=O)NCCCNCc1c(C)nn(CC(C)C)c1N(C)C	6.47
CC(O)(CNC(=O)c1cccnc1-n1cccn1)c1ccsc1 (stereo not given)	2.38
O=C(CCN1CCc2[nH]nc(C(F)(F)F)c2C1)Nc1ccccc1	-1.2
CC1(C)CN(Cc2csc(CS(C)(=O)=O)n2)Cc2ccccc21	6.38
O=C(NCCN1CCCC1)c1cc2c(s1)CCN2c1ncccn1	-108
CN(C)C(=O)[C@H]1CCS(=O)(=O)[C@@H]2CN(c3ncccn3)C[C@H]12	-103
CCc1ccccc1OC1CN(C(=O)c2ccnc(OC)c2)C1	32.8
CC(C)(C)c1cn(C2CCN(C(=O)c3cnccn3)CC2)nn1	14
N[C@H]1CN(C(=O)c2ccc(Cl)cc2O)C[C@@H]1C1CC1	-44.7

Structure (SMILES)	cytotoxicity at 10 µM [%]
Cn1ncc2c1NC(=O)CC2c1cc2c(cc1Cl)OCO2 (stereo not given)	55.6
COc1nc2c(cc1C(=O)N1CC[C@H](CO)[C@@H](O)C1)CCC2	-42.4
CCOC(=O)CC(C)Nc1nc(C2CCCC2)nc2c1cnn2C (stereo not given)	-43.1
Cc1cnc(NCc2cnn(C)c2)nc1-c1cnn(C)c1	52.1
N#Cc1cnc(N2Cc3cnn(Cc4ccc(F)cc4)c3C2)nc1N	4.84
O=C1N(CCO)CCCC12CCN(Cc1nnc(C3CC3)o1)C2 (stereo not given)	5.27
Cc1nc(CCNC(=O)CC2CCN(C(C)C)CC2)sc1Cl	-194
CCc1ncc2c(n1)CN(C(=O)c1c(C)[nH]c3c1C(=O)CCC3)C2	-45.8
Cc1nc(-n2cnnc2)ccc1-c1cccc2c1CCNC2	12.2
OC1(CN2CCCC2)CCCN(Cc2cnc(-c3ccco3)nc2)C1 (stereo not given)	-6.84
NCC1CCN(c2cnn(CCCn3cccn3)c(=O)c2)CC1	-52.8
CC(C)c1cc(N2CCC(NS(C)(=O)=O)CC2)n2nccc2n1	0.324
CC(=O)Nc1ncc(S(=O)(=O)N2CCC(C)CC2)s1	14.8
COc1ccccc1OCCCN(C)c1cc(C)nc(N)n1	1.39
CCCC(C)CN1CCC(n2cc(C3CCCC3)nn2)CC1 (stereo not given)	14.2
CSCc1ccc(C(=O)NCCCNc2ccc(C(F)(F)F)cn2)cc1	3.84
COc1ccc(OCC(=O)NS(=O)(=O)c2ccc(Br)s2)cc1	-0.383
O=C(NCCc1cccs1)[C@]12COC[C@H]1CN(C1CCOCC1)C2	-116
O=C(NC1CC(F)(F)C1)[C@]12COC[C@H]1CN(Cc1ccccc1)C2	-108
O=C(CC1CCCC1)N1C[C@@H]2CCN(c3cccnc3)C[C@@H]2C1	4.24
O=C(Nc1cccnc1)C1Cc2nc(-c3ccsc3)sc2N1CC1CC1 (stereo not given)	14.5
COc1cccc(-c2cccc(CN3C[C@H]4CC[C@@H](C3)N(C)C4=O)c2)c1	6.98
